Active and inactive are the calls of the source. No cut-off for these calls is given here.
Columns and labels:
HT-29 [1] = assay: Antiproliferative activity against human HT-29 cells assessed as relative c-Myc protein expression at 100 uM incubated for 48 hrs by flow cytometry analysis relative to control; format: functional
HT-29 [2] = assay: Immunomodulatory activity in human HT-29 cells co-cultured with interferon gamma-stimulated THP-1 cells assessed as induction of morphological changes by measuring cell shrinkage at 100 uM incubated for 48 hrs; format: functional, cell-based
Procedure, shortened: (§1)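 HT-29 cells co-cultured with IFN-γ-stimulated THP-1 cells and treated 48 h with compounds at 100 µM, with DMSO as control. Cell shrinkage and rounded morphology assessed by microscopy images.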

HT-29 [3] = assay: Immunomodulatory activity in human HT-29 cells co-cultured with interferon gamma-stimulated THP-1 cells assessed as relative CD-47 protein expression in membrane at 100 uM incubated for 48 hrs by flow cytometry analysis relative to control; format: functional
HT-29 [4] = assay: Antiproliferative activity against human HT-29 cells assessed as relative VEGFR-2 protein expression in whole cell at 100 uM incubated for 48 hrs by flow cytometry analysis relative to control; format: functional
HT-29 [5] = assay: Antiproliferative activity against human HT-29 cells assessed as relative PD-L1 protein expression in whole cell at 100 uM incubated for 48 hrs by flow cytometry analysis relative to control; format: functional
HT-29 [6] = assay: Antiproliferative activity against human HT-29 cells assessed as relative VEGFR-2 protein expression in membrane at 100 uM incubated for 48 hrs by flow cytometry analysis relative to control; format: functional
[7] = Toxicity against interferon gamma-stimulated human THP-1 monocyte cells co-cultured with human HT-29 cells assessed as reduction in cell viability at 100 uM incubated for 48 hrs by flow cytometry analysis; format: cell-based; settings: thp-1, 48 h
Procedure, shortened: (§2)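 HT-29 cells at 10^5/well seeded and grown 24 h. Medium then replaced with medium containing IFN-γ (10 ng/ml), 5 × 10^5 THP-1 cells/well and compound at 100 µM; DMSO used as control. After 48 h, THP-1 cells collected from supernatant and cancer cells by trypsinisation. Both fixed in 4% paraformaldehyde and counted by flow cytometry relative to control.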

HT-29 [8] = assay: Immunomodulatory activity in human HT-29 cells co-cultured with interferon gamma-stimulated THP-1 cells assessed as induction of morphological changes by measuring rounded cell morphology at 100 uM incubated for 48 hrs; format: functional, cell-based; procedure, shortened: as §1
HT-29 [9] = assay: Immunomodulatory activity in human HT-29 cells co-cultured with interferon gamma-stimulated THP-1 cells assessed as relative PD-L1 protein expression in membrane at 100 uM incubated for 48 hrs by flow cytometry analysis relative to control; format: functional
HT-29 [10] = assay: Antiproliferative activity against human HT-29 cells assessed as relative PD-L1 protein expression in membrane at 100 uM incubated for 48 hrs by flow cytometry analysis relative to control; format: functional
HT-29 [11] = assay: Immunomodulatory activity in human HT-29 cells co-cultured with interferon gamma-stimulated THP-1 cells assessed as reduction in number of cells at 100 uM incubated for 48 hrs; format: functional, cell-based; procedure, shortened: as §2
HT-29 [12] = assay: Immunomodulatory activity in human HT-29 cells co-cultured with interferon gamma-stimulated THP-1 cells assessed as cell viability at 100 uM incubated for 48 hrs by flow cytometry analysis relative to control; format: functional; settings: read-out: Activity; procedure, shortened: as §2
HT-29 [13] = assay: Immunomodulatory activity in human HT-29 cells co-cultured with interferon gamma-stimulated THP-1 cells assessed as inhibition of cell growth at 100 uM incubated for 48 hrs by flow cytometry analysis relative to control; format: functional; procedure, shortened: as §2

In the case of `COc1ccccc1Cn1nnc(-c2cccc(N)c2)n1`, the Activity (HT-29 [1]) is reported as 97%, the Activity (HT-29 [2]) is reported as “Active” and the Activity (HT-29 [3]) is reported as 77%. For the same compound, the Activity (HT-29 [4]) was over 100%, the Activity (HT-29 [5]) was over 100% and the Activity (HT-29 [6]) was 99%. For the same compound, the Activity [7] was “Non-Toxic”, the Activity (HT-29 [8]) was “Active” and the Activity (HT-29 [9]) was 92%. The Activity (HT-29 [10]) was 97%, the Activity (HT-29 [11]) was “Active” and the viability at 100 µM (HT-29 [12]) was 54%.

Compound `Cc1ccc(Cn2nnc(-c3cccc([N+](=O)[O-])c3)n2)cc1` has an Activity (HT-29 [1]) of 78%, an Activity (HT-29 [3]) of 88% and an Activity (HT-29 [4]) of 65%. The Activity (HT-29 [5]) was 92%, the Activity (HT-29 [6]) was over 100% and the Activity [7] was “Non-Toxic”. It also gave an Activity (HT-29 [9]) of 168%, an inhibition at 100 µM (HT-29 [13]) of over 70% and an Activity (HT-29 [10]) of 63%. For the same compound, the viability at 100 µM (HT-29 [12]) was 22%.

With `Cc1cccc(Cn2cc(-c3cccc(N)c3)nn2)c1` the Activity (HT-29 [3]) was 86%, the Activity [7] was “Non-Toxic” and the Activity (HT-29 [9]) was 114%. It also gave a viability at 100 µM (HT-29 [12]) of 44%.

In the case of `Cc1ccccc1Cn1cc(-c2cccc(N)c2)nn1`, the Activity (HT-29 [3]) is reported as 87%, the Activity [7] is reported as “Non-Toxic” and the Activity (HT-29 [9]) is reported as 120%. It also gave a viability at 100 µM (HT-29 [12]) of 74%.

For `COc1ccccc1Cn1cc(-c2cccc(N)c2)nn1`, the Activity (HT-29 [3]) was 62%, the Activity [7] was “Non-Toxic” and the Activity (HT-29 [9]) was 114%. The viability at 100 µM (HT-29 [12]) was 62%.

In the case of `COc1cccc(Cn2nnc(-c3cccc(N)c3)n2)c1`, the Activity (HT-29 [1]) is reported as 86%, the Activity (HT-29 [2]) is reported as “Active” and the Activity (HT-29 [3]) is reported as 78%. For the same compound, the Activity (HT-29 [4]) was over 100%, the Activity (HT-29 [5]) was over 100% and the Activity (HT-29 [6]) was 76%. For the same compound, the Activity [7] was “Non-Toxic”, the Activity (HT-29 [8]) was “Active” and the Activity (HT-29 [9]) was 84%. The Activity (HT-29 [10]) was over 100%, the Activity (HT-29 [11]) was “Active” and the viability at 100 µM (HT-29 [12]) was 66%.

In the case of `COc1ccc(Cn2nnc(-c3cccc([N+](=O)[O-])c3)n2)cc1`, the Activity (HT-29 [1]) is reported as over 100%, the Activity (HT-29 [2]) is reported as “Active” and the Activity (HT-29 [3]) is reported as 96%. It also gave an Activity (HT-29 [4]) of 39%, an Activity (HT-29 [5]) of 89% and an Activity (HT-29 [6]) of 88%. For the same compound, the Activity [7] was “Non-Toxic”, the Activity (HT-29 [8]) was “Active” and the Activity (HT-29 [9]) was 102%. For the same compound, the Activity (HT-29 [10]) was 84%, the Activity (HT-29 [11]) was “Active” and the viability at 100 µM (HT-29 [12]) was 35%.

`O=[N+]([O-])c1cccc(-c2nnn(Cc3cccc(Cl)c3)n2)c1` showed an Activity (HT-29 [1]) of over 100%, an Activity (HT-29 [3]) of 95% and an Activity (HT-29 [4]) of over 100%. The Activity (HT-29 [5]) was 90%, the Activity (HT-29 [6]) was 97% and the Activity [7] was “Non-Toxic”. The Activity (HT-29 [9]) was 136%, the Activity (HT-29 [10]) was over 100% and the viability at 100 µM (HT-29 [12]) was 90%.

For `COc1ccc(Cn2cc(-c3cccc(N)c3)nn2)cc1`, the Activity (HT-29 [3]) was 82%, the Activity [7] was “Non-Toxic” and the Activity (HT-29 [9]) was 113%. For the same compound, the viability at 100 µM (HT-29 [12]) was 40%.

In the case of `COc1cccc(Cn2nnc(-c3cccc([N+](=O)[O-])c3)n2)c1`, the Activity (HT-29 [1]) is reported as 75%, the Activity (HT-29 [2]) is reported as “Active” and the Activity (HT-29 [3]) is reported as 77%. It also gave an Activity (HT-29 [4]) of 42%, an Activity (HT-29 [5]) of over 100% and an Activity (HT-29 [6]) of over 100%. The Activity [7] was “Non-Toxic”, the Activity (HT-29 [8]) was “Active” and the Activity (HT-29 [9]) was 88%. For the same compound, the Activity (HT-29 [10]) was 83%, the Activity (HT-29 [11]) was “Active” and the viability at 100 µM (HT-29 [12]) was 40%.

In the case of `Nc1cccc(-c2cn(Cc3ccccc3Br)nn2)c1`, the Activity (HT-29 [3]) is reported as 75%, the Activity [7] is reported as “Non-Toxic” and the Activity (HT-29 [9]) is reported as 110%. For the same compound, the viability at 100 µM (HT-29 [12]) was 35%.

With `Nc1cccc(-c2nnn(Cc3ccccc3)n2)c1` the Activity (HT-29 [3]) was 104%, the Activity [7] was “Non-Toxic” and the Activity (HT-29 [9]) was 104%. It also gave a viability at 100 µM (HT-29 [12]) of 64%.
